Data on 26 molecules can be found in ChEMBL document CHEMBL4321805, “A Conformational Restriction Strategy for the Identification of a Highly Selective Pyrimido-pyrrolo-oxazine mTOR Inhibitor” (J Med Chem, 2019).

Data set [1] deals with Serine/threonine-protein kinase mTOR (Homo sapiens, UniProt P42345). The experiment in a line: Inhibition of alexa fluor 647-labeled kinase tracer 314 binding to recombinant human N-terminal GST-fused mTOR (1360 to 2549 residues) expressed in baculovirus expression system by TR-FRET assay. In a few lines: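 LanthaScreen TR-FRET tracer displacement. GST-fused truncated mTOR (aa 1360–2549) detected with Eu-anti-GST antibody (2 nM). […] Buffer: 50 mM HEPES, 5 mM MgCl2, 1 mM EGTA, 0.01% Pluronic F-127. Ki derived from displacement.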
(In general: In TR-FRET formats the signal depends on donor and acceptor labels being close together.)

For data set [2], the species on record is Homo sapiens. Briefly: Selectivity ratio of Ki for inhibition of alexa fluor 647-labeled kinase tracer 314 binding to recombinant human full-length N-terminal His6-tagged p110alpha/p85alpha expressed in baculovirus expression system to Ki for inhibition of alexa fluor 647-labeled kinase tracer 314 binding to recombinant human N-terminal GST-fused mTOR (1360 to 2549 residues) expressed in baculovirus expression system. In a few lines:
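Ratio of Ki values from the TR-FRET tracer 314 displacement assays. p110α: His6-tagged enzyme, biotin anti-His antibody and Eu-streptavidin (2 nM each), tracer at 20 nM, buffer 50 mM HEPES pH 7.5, 10 mM MgCl2, 1 mM EGTA, 0.01% Brij-35. mTOR: GST-mTOR 1360–2549, Eu-anti-GST, tracer 10 nM, HEPES/5 mM MgCl2/EGTA/Pluronic buffer.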

The target in data set [3] is PI3-kinase p110-alpha/p85-alpha (Homo sapiens, UniProt P42336). The experiment in a line: Inhibition of alexa fluor 647-labeled kinase tracer 314 binding to recombinant human full-length N-terminal His6-tagged p110alpha/p85alpha expressed in baculovirus expression system by TR-FRET assay.
PI3-kinase p110-alpha/p85-alpha, sequence (P27986 whole entry): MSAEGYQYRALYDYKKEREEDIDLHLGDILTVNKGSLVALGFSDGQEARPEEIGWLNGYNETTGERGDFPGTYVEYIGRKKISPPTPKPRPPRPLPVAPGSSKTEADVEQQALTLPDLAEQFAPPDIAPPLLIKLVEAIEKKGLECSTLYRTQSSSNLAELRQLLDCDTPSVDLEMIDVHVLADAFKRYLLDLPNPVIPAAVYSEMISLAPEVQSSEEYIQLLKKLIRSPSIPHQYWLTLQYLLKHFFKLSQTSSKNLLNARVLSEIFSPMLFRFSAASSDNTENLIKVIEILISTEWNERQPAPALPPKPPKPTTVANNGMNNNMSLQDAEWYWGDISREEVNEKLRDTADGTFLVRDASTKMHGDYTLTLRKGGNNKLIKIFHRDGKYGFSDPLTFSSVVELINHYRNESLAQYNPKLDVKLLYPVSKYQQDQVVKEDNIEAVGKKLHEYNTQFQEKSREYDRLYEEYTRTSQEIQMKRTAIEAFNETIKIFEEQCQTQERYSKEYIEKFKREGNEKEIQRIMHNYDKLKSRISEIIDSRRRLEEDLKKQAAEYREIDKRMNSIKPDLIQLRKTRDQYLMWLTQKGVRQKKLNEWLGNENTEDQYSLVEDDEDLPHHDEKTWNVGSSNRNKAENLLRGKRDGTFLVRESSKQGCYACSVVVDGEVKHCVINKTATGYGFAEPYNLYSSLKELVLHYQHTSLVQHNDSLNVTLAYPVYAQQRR
PI3-kinase p110-alpha/p85-alpha, sequence (P42336 whole entry): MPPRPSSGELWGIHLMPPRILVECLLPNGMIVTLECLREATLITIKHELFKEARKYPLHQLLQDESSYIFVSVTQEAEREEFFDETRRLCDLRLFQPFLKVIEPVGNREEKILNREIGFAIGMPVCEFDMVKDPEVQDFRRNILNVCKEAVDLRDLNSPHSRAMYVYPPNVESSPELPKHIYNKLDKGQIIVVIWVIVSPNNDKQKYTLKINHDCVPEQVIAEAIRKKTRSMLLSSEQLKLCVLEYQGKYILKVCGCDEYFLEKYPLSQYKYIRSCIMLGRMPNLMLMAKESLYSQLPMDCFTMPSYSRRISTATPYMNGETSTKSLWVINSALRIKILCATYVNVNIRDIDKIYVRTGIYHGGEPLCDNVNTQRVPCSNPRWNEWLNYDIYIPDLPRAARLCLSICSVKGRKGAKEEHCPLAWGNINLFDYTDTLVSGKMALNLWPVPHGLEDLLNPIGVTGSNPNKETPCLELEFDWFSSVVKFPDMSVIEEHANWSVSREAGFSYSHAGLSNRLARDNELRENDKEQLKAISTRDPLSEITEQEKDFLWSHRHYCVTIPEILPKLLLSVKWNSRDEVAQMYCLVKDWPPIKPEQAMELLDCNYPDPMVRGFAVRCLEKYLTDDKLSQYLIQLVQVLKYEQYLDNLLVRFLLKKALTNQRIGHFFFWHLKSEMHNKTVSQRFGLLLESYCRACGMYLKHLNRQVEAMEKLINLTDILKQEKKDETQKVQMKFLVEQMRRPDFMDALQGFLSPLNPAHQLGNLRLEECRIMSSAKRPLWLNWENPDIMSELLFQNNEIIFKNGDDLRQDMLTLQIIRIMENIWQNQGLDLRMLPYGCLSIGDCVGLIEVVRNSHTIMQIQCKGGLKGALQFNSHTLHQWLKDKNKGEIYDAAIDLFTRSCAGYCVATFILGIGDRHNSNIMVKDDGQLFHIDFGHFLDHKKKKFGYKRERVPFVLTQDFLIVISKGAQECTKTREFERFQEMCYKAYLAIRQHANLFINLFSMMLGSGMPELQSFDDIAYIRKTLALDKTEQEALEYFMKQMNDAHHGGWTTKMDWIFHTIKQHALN
Another data set addresses mTORC2 (Homo sapiens, UniProt P42345). Briefly: Inhibition of mTORC2 in human A2058 cells assessed as reduction in PKB phosphorylation at S473 residues incubated for 1 hr by Western blot analysis. The format is cell-based. In a few lines:
(§1)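 In-cell Western assay. A2058 cells (2 × 10^4/well) grown 24 h at 37 °C, 5% CO2, then exposed 1 h to inhibitor or DMSO. Cells fixed in 4% PFA, blocked, and stained for the phospho-protein with α-tubulin as internal standard; infrared fluorescence read-out. Signals normalized to tubulin and to DMSO controls to derive IC50.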

The next data set addresses mTORC1 (Homo sapiens, UniProt P42345). The experiment in a line: Inhibition of mTORC1 in human A2058 cells assessed as reduction in ribosomal protein S6 phosphorylation at Ser235/236 residues incubated for 1 hr by Western blot analysis. The format is cell-based. In a few lines:
as §1
For orientation: A western blot detects proteins with antibodies after separation by electrophoresis.

Another data set addresses T1, Cytochrome P450 1A1 (Homo sapiens, UniProt P04798).
T1 sequence (P04798 whole entry): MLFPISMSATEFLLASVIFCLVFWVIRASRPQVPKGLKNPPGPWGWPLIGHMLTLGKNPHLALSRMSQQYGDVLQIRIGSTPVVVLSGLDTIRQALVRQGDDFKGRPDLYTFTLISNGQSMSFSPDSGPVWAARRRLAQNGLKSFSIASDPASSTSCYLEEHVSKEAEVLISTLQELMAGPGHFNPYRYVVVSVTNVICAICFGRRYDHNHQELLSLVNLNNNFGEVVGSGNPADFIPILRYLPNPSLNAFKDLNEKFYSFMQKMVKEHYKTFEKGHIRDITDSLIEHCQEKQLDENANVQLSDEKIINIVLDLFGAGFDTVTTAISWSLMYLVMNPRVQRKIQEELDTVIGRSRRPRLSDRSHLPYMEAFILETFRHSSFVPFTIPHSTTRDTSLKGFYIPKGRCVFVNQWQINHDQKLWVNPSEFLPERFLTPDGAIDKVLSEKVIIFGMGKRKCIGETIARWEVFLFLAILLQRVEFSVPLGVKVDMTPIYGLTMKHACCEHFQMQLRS
Briefly: Drug level treated with 5-((R)-4-((R)-3-Methylmorpholino)-5a,6,8,9-tetrahydro-5H-pyrimido[5',4':4,5]pyrrolo[2,1-c][1,4]oxazin-2-yl)pyrimidin-2-amine assessed as recombinant human CYP1A1-mediated compound formation incubated for 60 mins by LC/MS analysis. The format is ADME. The following applies: recombinant enzyme, 1 h. In a few lines: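 Human recombinant CYP1A1 or CYP1A2 Supersomes (25 pmol/mL) incubated with compound at 1 μM (0.25% DMSO) plus NADP+-regenerating cofactors at 37 °C for 60 min. Reaction stopped with ACN containing internal standard. Parent and metabolites expressed as percentage of total peak areas.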

The species entered for data set [4] is Homo sapiens. The experiment in a line: Selectivity ratio of Kd for binding affinity to human wild-type partial length PI3Kalpha (R108 to N1068 residues) expressed in mammalian expression system to Kd for binding affinity to wild-type human partial length mTOR (L1382 to W2549 residues) expressed in mammalian expression system. The essentials: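 Ratio of Kd values from the DNA-tagged kinase competition binding assay (qPCR read-out, 11-point 3-fold dilution from 30 μM, Hill fit with slope −1, duplicates): PI3Kα Kd divided by mTOR Kd.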

By Ki is commonly meant a dissociation constant, usually derived from enzyme kinetics or from competition with a known ligand. For orientation: IC50 means the concentration at which inhibition is half-maximal.

Bounds are passed on as bounds.

`Nc1ccc(-c2nc(N3CCOCC3)nc3c2C[C@@H]2COCCN32)cn1`: the Ki is 1280 nM in data set [1] and 541 nM in data set [3]. In the data set listed under Homo sapiens [2], the Ratio Ki was 0.4. In addition, the half-inhibitory concentration (IC50) on mTORC2 is 1560 nM; on mTORC1, 1860 nM.
`Nc1cc(C(F)(F)F)c(-c2nc(N3CCOCC3)c3c(n2)N2CCOC[C@H]2C3)cn1`: the Ki in data set [3] came to 56 nM. Further, the IC50 turned out to be 355 nM on mTORC2 and 524 nM at mTORC1.
Regarding `Nc1ccc(-c2nc(N3CCOCC3)nc3c2C[C@H]2COCCN32)cn1`, the values for the Ki in data set [1] and in data set [3] were 812 nM and 867 nM, respectively. In addition, in the data set listed under Homo sapiens [2], the Ratio Ki is 1.1. Also, the IC50 at mTORC2 stood at 1870 nM; on mTORC1, 1790 nM.
Regarding `C[C@@H]1COCCN1c1nc(-c2ccc(N)nc2)nc2c1C[C@H]1COCCN21`, the values for the Ki in data set [1] and in data set [3] were 31 nM and 923 nM, respectively. The Ratio Ki in the data set filed under Homo sapiens [2] amounted to 30. Further, the results for the concentration for half-maximal inhibition (IC50) at mTORC2 and at mTORC1 were 363 nM and 230 nM, respectively.
`Nc1ccc(-c2nc(N3C4CCC3COC4)c3c(n2)N2CCOC[C@H]2C3)cn1`: the inhibition constant (Ki) came out at 31 nM in data set [1] and 1110 nM in data set [3]. Further, the Ratio Ki in the data set listed under Homo sapiens [2] amounted to 36. For the same molecule, the IC50 at mTORC2 worked out at 152 nM; on mTORC1, 132 nM.
For `COc1cc(N)ncc1-c1nc2c(c(N3CCOC[C@H]3C)n1)C[C@@H]1COCCN21` the same measures were 208 nM, 16000 nM, 77, 3760 nM and 2520 nM.
Consider `Nc1ccc(-c2nc(N3C4CCC3COC4)c3c(n2)N2CCOC[C@@H]2C3)cn1`, for which the Ki in data set [1] is 60 nM; in data set [3], 3230 nM. In addition, the Ratio Ki in the data set listed under Homo sapiens [2] is 54. Besides, the results for the IC50 at mTORC2 and on mTORC1 were 389 nM and 354 nM, respectively.
In the case of `COC(OC)c1nc(N)ncc1-c1nc2c(c(N3CCOC[C@H]3C)n1)C[C@@H]1COCCN21`, the inhibition constant (Ki) was determined as 34 nM in data set [1] and 66 nM in data set [3]. Also, the Ratio Ki in the data set filed under Homo sapiens [2] is 2. Besides, the results for the IC50 on mTORC2 and on mTORC1 were 534 nM and 377 nM, respectively.
With `Nc1cc(C(F)(F)F)c(-c2nc(N3CCOCC3)c3c(n2)N2CCCC[C@H]2C3)cn1`, in data set [3], the inhibition constant Ki was found to be 22 nM. Besides, the 50% inhibitory concentration (IC50) on mTORC2 is 407 nM; at mTORC1 it was 938 nM.
As for `Nc1ccc(-c2nc(N3CCOCC3)c3c(n2)N2CCOC[C@@H]2C3)cn1`, the values for the inhibitory constant (Ki) in data set [1] and in data set [3] were 69 nM and 76 nM, respectively. In addition, the Ratio Ki in the data set listed under Homo sapiens [2] was 1.1. In addition, the results for the half-maximal inhibitory concentration (IC50) on mTORC2 and at mTORC1 were 194 nM and 164 nM, respectively.
Take `Nc1cc(C(F)(F)F)c(-c2nc(N3CCOCC3)c3c(n2)N2CCCC[C@@H]2C3)cn1`: the Ki in data set [3] was 48 nM. Also, the IC50 was 321 nM at mTORC2 and 1240 nM at mTORC1.
In the case of `Nc1ccc(-c2nc(N3CC4CCC(C3)O4)c3c(n2)N2CCOC[C@H]2C3)cn1`, the inhibition constant (Ki) in data set [1] was 27 nM; in data set [3], 1410 nM. For the same molecule, the Ratio Ki in the data set listed under Homo sapiens [2] was found to be 53. Further, the values for the half-inhibitory concentration (IC50) on mTORC2 and at mTORC1 were 207 nM and 160 nM, respectively.
For `Cc1cc(-c2nc3c(c(N4CCOC[C@H]4C)n2)C[C@@H]2COCCN32)cnc1N` the same measures were 56 nM, 9630 nM, 172, 488 nM and 289 nM.
On to `CC(C=O)N(CCO)c1nc(-c2cnc(N)nc2)nc2c1C[C@@H]1COC=CN21` (stereo partly drawn), for which the Drug metabolism result on Cytochrome P450 1A1 is “Metabolite_Detected”.
As for `Nc1cc(C(F)(F)F)c(-c2nc(N3CCOCC3)c3c(n2)N2CCOC[C@@H]2C3)cn1`, the Ki in data set [3] was found to be 21 nM. In addition, the IC50 at mTORC2 worked out at 353 nM; at mTORC1 it was 751 nM.
Take `C[C@H]1COCCN1c1nc(-c2ccc(N)nc2)nc2c1C[C@H]1COCCN21`: the Ki came out at 104 nM in data set [1] and 98 nM in data set [3]. Also, the Ratio Ki in the data set filed under Homo sapiens [2] amounted to 0.9. For the same molecule, the figures for the IC50 at mTORC2 and on mTORC1 were 416 nM and 432 nM, respectively.
`Nc1cc(C(F)F)c(-c2nc(N3C4CCC3COC4)nc(N3C4CCC3COC4)n2)cn1`: the Ratio Ki in the data set filed under Homo sapiens [2] was found to be 389. Moreover, the figures for the IC50 at mTORC2 and at mTORC1 were 190 nM and 85.2 nM, respectively. In addition, the Selectivity ratio in the data set listed under Homo sapiens [4] is more than 3700.
On to `Cc1cc(N)ncc1-c1nc2c(c(N3CCOC[C@H]3C)n1)C[C@@H]1COCCN21`, for which the inhibition constant (Ki) in data set [1] came out at 85 nM; in data set [3], 2760 nM. Further, in the data set listed under Homo sapiens [2], the Ratio Ki turned out to be 33. Further, the half-maximal inhibitory concentration (IC50) at mTORC2 worked out at 1540 nM; on mTORC1, 826 nM.
With `Nc1ccc(-c2nc(N3CCOCC3)c3c(n2)N2CCOC[C@H]2C3)cn1`, the Ki in data set [1] is 24 nM; in data set [3], 432 nM. Also, the Ratio Ki in the data set filed under Homo sapiens [2] lay in the range of 18 to 18.3. Besides, the IC50 on mTORC2 is 116 to 118 nM; at mTORC1, 96 nM.
Take `C[C@H]1COCCN1c1nc(-c2ccc(N)nc2)nc2c1C[C@@H]1COCCN21`: the Ki in data set [1] came out at 9.1 nM; in data set [3] it was 386 nM. Further, the Ratio Ki in the data set listed under Homo sapiens [2] was 43. Moreover, the IC50 on mTORC2 turned out to be 194 nM; on mTORC1, 149 nM.
On to `Nc1cc(C(F)(F)F)c(-c2nc(N3CCCCC3)c3c(n2)N2CCOC[C@H]2C3)cn1`, for which the Ki in data set [3] is 138 nM. Moreover, the IC50 stood at 2080 nM at mTORC2 and 2650 nM on mTORC1.
In the same order, the values of `Nc1cc(C(F)(F)F)c(-c2nc(N3CCCCC3)c3c(n2)N2CCOC[C@@H]2C3)cn1` are 2830 nM, 21900 nM and 43300 nM.
Turning to `CC1(C)COCCN1c1nc(-c2ccc(N)nc2)nc2c1C[C@@H]1COCCN21`, the inhibition constant (Ki) in data set [1] is 24 nM; in data set [3] it was 376 nM. Besides, in the data set listed under Homo sapiens [2], the Ratio Ki came out at 16. Besides, the IC50 at mTORC2 turned out to be 409 nM; on mTORC1 it was 136 nM.
In the same order, the values of `Nc1ccc(-c2nc(N3CC4CCC(C3)O4)c3c(n2)N2CCOC[C@@H]2C3)cn1` are 96 nM, 1220 nM, 13, 403 nM and 245 nM.
As for `COC(OC)c1cc(N)ncc1-c1nc2c(c(N3CCOC[C@H]3C)n1)C[C@@H]1COCCN21`, the inhibition constant (Ki) in data set [1] is 300 nM; in data set [3], 1120 nM. The Ratio Ki in the data set filed under Homo sapiens [2] worked out at 3.7. In addition, the IC50 at mTORC2 is 6520 nM; on mTORC1 it was 2420 nM.
For `CC1(C)COCCN1c1nc(-c2ccc(N)nc2)nc2c1C[C@H]1COCCN21` the same measures were 121 nM, 7190 nM, 59, 1330 nM and 991 nM.
